Bioassay records: PubChem, Broad Institute
Statin myotox sup: suppression of simvastatin myotoxicity; C2C12 myotubes + simvastatin, ATP luminescence, 48 h; scaled: DMSO 0, geranylgeraniol control 100; rescue of ATP level, % at 7.49 µM; 330,000 compounds, 0.78% hits;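 active = mean ATP rescue above about 67%, or every replicate alone reaching that limit, limit read from the data, passing the limit was not always enough; inconclusive = no clear call, values can overlap the other calls; inactive = mean under the limit and some replicate under it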;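 also: myotubes were challenged with 10 µM simvastatin during compound exposure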
PDI inh: blocks human protein disulfide isomerase activity. P07237. PDI insulin aggregation turbidity, A650, 90 min. inhibition, % at 10 µM. 350,000 compounds, 0.052% hits. AID 588391;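 active = mean inhibition across replicates of 30% or more, whatever share of single replicates reach that level; inconclusive = mean inhibition below 30% while every single replicate reaches 30%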
Target sequence (P07237 whole entry, looked up): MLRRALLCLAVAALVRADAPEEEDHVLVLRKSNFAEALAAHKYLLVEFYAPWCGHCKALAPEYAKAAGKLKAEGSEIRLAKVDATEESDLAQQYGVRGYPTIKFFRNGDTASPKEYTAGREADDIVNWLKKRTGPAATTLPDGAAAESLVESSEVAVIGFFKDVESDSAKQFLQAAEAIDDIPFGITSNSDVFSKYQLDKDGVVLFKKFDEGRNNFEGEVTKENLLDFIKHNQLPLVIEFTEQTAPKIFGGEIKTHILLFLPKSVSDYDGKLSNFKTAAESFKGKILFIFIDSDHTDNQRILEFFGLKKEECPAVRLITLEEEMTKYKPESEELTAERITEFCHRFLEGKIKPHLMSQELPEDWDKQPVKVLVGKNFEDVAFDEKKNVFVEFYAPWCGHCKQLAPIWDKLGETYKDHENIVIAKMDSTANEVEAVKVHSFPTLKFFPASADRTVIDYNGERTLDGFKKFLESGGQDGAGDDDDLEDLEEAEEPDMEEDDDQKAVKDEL
Cneo AK release: Cryptococcus neoformans lysis via adenylate kinase release. C. neoformans lysis, adenylate kinase release luminescence, 4 h; normalised: neutral wells 0, clomiphene wells 100. lysis activity, % at 15 µM. 360,000 compounds, 0.2% hits. AID 651654;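 active = mean lysis activity across replicates of at least 80%, whatever share of replicates individually reach that level; inactive = mean lysis activity below 80%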
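Schedule: static 4 h at 37 °C with compound, 1 h detection; system: C. neoformans cells; benchmarks: Clomiphene as positive control; buffer or medium: fresh YPD medium; measure: luminescence rise reflecting yeast cell lysis; measured by: luminescent adenylate kinase detection reagent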
CFTR F508del cor: CFTR F508del correction in bronchial cells; CFBE cells, YFP halide quenching; stimulated with forskolin plus potentiator P3; % fluorescence drop versus neutral controls; activity (quench increase), % at 7.58 µM; 350,000 compounds, 0.36% hits; AID 720511;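 active = mean added fluorescence quench of at least 8% versus neutral control, with both replicates also reaching 8%; inconclusive = only one of the mean or replicate conditions met; inactive = mean below 8% and not both replicates reaching 8%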;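 also: cells transiently co-express mutant CFTR-F508del with the halide-sensitive YFP; corrector assay measuring rescue of mutant channel to the surface after 24 h compound exposure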
ERp5 block: ERp5 (human) disulfide isomerase inhibition; ERp5 insulin aggregation, absorbance 650 nm, 90 min; Q15084; 350,000 compounds, 0.05% hits; inhibition, % at 9.99 µM;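 active = mean replicate inhibition above about 25%, with every replicate also reaching it, limit read from the data, passing the limit was not always enough; inconclusive = only one of those two criteria met; inactive = neither criterion met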
DENV2 CPE: protects cells from dengue virus 2 cytopathic effect. CPE inhibition, % at 9.99 µM. 350,000 compounds, 1.7% hits. DENV2-infected cells, cytopathic effect rescue, plate reader; in the data active = CPE inhibition above about 20%, passing the limit was not always enough; inconclusive = no clear call, values can overlap the other calls; tested in BHK-21 cells;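 also: 0% = median of neutral control wells and 100% = median of positive control wells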
Starred values were filed as active, the others as inactive; ? = inconclusive; nt = no result given; ! = not confirmed by another sample. Most compounds without a hit are left out; they make up all but 2.3% or so of the library.

SMILES	Statin myotox sup	PDI inh	Cneo AK release	CFTR F508del cor	ERp5 block	DENV2 CPE
COCC(=O)N(C)C[C@H]1Oc2ncc(C3=CCCC3)cc2C(=O)N([C@H](C)CO)C[C@@H]1C	4	nt	6	-2	1	-5
CN1C(=O)c2cc(NC(=O)Nc3ccccc3)ccc2OC[C@@H]2O[C@@H](CC(=O)O)CC[C@H]21	-10	nt	nt	nt	nt	nt
C[C@@H]1CN([C@H](C)CO)C(=O)c2cccc(NC(=O)Nc3ccccc3)c2O[C@@H]1CN(C)S(=O)(=O)c1ccccc1	65*	nt	1	-1	-1	-5
C[n+]1ccccc1COc1ccc(C(C)(C)C)cc1	nt	-2	nt	nt	5	23*
O=C(NC1CCCc2c1cnn2-c1ccccc1F)c1ccccn1 (stereo not drawn)	-13	0	-1	7	-14	-1
CCCNC(=O)N1C[C@@H]2[C@H](c3ccccc31)[C@@H](CO)N2Cc1cc(F)ccc1F	24	nt	-14	-2	-2	5
CCOCc1cc(C2NC(=O)NC(C)=C2C(=O)OCC)ccc1OC (stereo not drawn)	9	-3	5	nt	nt	nt
COc1cccc(S(=O)(=O)N[C@H]2CC[C@H](CC(=O)NCc3ccncc3)O[C@@H]2CO)c1	1	nt	28	1	-4	16
O=C1C=C(NCc2ccc(Cl)c(Cl)c2)C2(CCCCC2)O1	142*	-9	-3	nt	nt	nt
Cc1ccc(S(=O)(=O)c2c(COC(=O)c3ccccc3Cl)c(-c3ccccc3)nn2C)cc1	116*	-10	-2	nt	nt	nt
CC(C)C#Cc1cnc2c(c1)C(=O)N([C@@H](C)CO)C[C@H](C)[C@H](CN(C)C(=O)c1cnccn1)O2	8	nt	7	1	-3	0
O=C(N[C@H]1CC[C@H](CCNC(=O)C2CCCC2)O[C@@H]1CO)c1ccncc1	3	nt	3	-1	-1	25*
COc1ccc2c3c(n(C)c2c1)[C@H](CO)N(S(=O)(=O)c1cn(C)cn1)CC31CCN(C)CC1	nt	nt	nt	-1	2	32*
C[C@H]1CN([C@@H](C)CO)C(=O)c2cc(-c3cccc(F)c3)cnc2O[C@@H]1CN(C)C(=O)C1CCC1	6	nt	1	0	0	?
N#C[C@H]1[C@@H](c2ccccc2C2=CCCC2)[C@@H](CO)N1C(=O)c1cccc(F)c1	nt	nt	nt	0	6	71*
Cc1ccc(S(=O)(=O)N2CCN(Cc3nc4sc(C)c(C)c4c(=O)[nH]3)CC2)cc1	23	-7	13	nt	nt	nt
CO[C@H]1CN(C)C(=O)c2cc(NC(=O)CC(F)(F)F)ccc2OC[C@@H](C)N(C(=O)C2CC2)C[C@H]1C	nt	nt	nt	0	1	38*
COC(=O)c1cc(-c2c(-c3cc(OC)c(OC)c(OC)c3)noc2C)cc([N+](=O)[O-])c1	4	6	-1	2	3	21*
C[C@@H]1CN([C@@H](C)CO)C(=O)c2cc(C#Cc3cccnc3)cnc2O[C@@H]1CN(C)C	10	nt	61	0	-2	-2
COC(=O)C[C@@H]1CC[C@@H]2[C@H](COc3ccc(NC(=O)C4CC4)cc3C(=O)N2C)O1	-24	nt	0	0	-2	-1
CCN1C(=O)[C@H]2[C@@H](c3ccc(OC)cc3)N3C(=O)CN(CCOC)C(=O)[C@@]3(Cc3ccccc3)[C@H]2C1=O	17	-3	3	-1	-2	66*
O=C(C[C@H]1CC[C@@H](NC(=O)C2CCOCC2)[C@@H](CO)O1)Nc1ccc(-c2ccccc2)cc1	-1	nt	1	-2	-3	-3
CCCC[C@]12CCCC(=O)N1CCc1c2[nH]c2ccccc12	nt	nt	-10	4	-4	11
COC(C(=O)C(O)C(C)O)C1Cc2cc3cc(OC4CC(OC5CC(O)C(O)C(C)O5)C(O)C(C)O4)c(C)c(O)c3c(O)c2C(=O)C1OC1CC(OC2CC(OC3CC(O)C(OC)C(C)O3)C(O)C(C)O2)C(O)C(C)O1 (stereo not drawn)	nt	0	nt	13*	-8	-13
CN(C)CCNc1nc2sc3c(c2c(=O)n1-c1ccc(F)cc1)CCCCC3	nt	-4	nt	0	1	26*
SMILES	Statin myotox sup	PDI inh	Cneo AK release	CFTR F508del cor	ERp5 block	DENV2 CPE
COc1ccc(C(=O)Nc2ccc3c(c2)OC[C@H](C)NC[C@@H](C)[C@@H](OC)CN(C)C3=O)cc1	6	nt	7	1	4	-1
Cc1ccc(NC(=O)CSc2nc(N)c(-c3ccccc3)c(=O)[nH]2)cc1Cl	nt	0	nt	0	-1	-3
COc1ccc(N2CCc3c(C)nc4c(OC)cc(OC)cc4c32)c(OC)c1	-129	-10	3	nt	nt	nt
O=C(Nc1cccc(Cl)c1)c1csc([C@@H]2C[C@H](O)[C@@H](CO)O2)n1	-8	2	-1	-5	-2	36*
Cc1nc(C(F)(F)F)ccc1C(=O)N1CCC1(C)C(=O)NS(=O)(=O)c1ccc(Cl)cc1 (stereo not drawn)	-6	1	2	-3	-4	8
C[C@@H]1CCCCO[C@@H](CN(C)Cc2ccncc2)[C@H](C)CN([C@@H](C)CO)C(=O)c2cc(NS(=O)(=O)c3ccc(Cl)cc3)ccc2O1	36	nt	0	-1	-1	60*
COCC(=O)NC[C@H]1N[C@H](CO)[C@@H]1c1ccc(C2=CCCC2)cc1	-20	nt	108*	4	nt	5
Cc1ccc(-n2nnnc2SCC(=O)NC(C(=O)O)(c2ccccc2)c2ccccc2)cc1C	nt	-6	nt	13*	1	10
CC(C)(C)NC(=S)N1CCC(C(=O)c2ccc(Cl)cc2)CC1	1	6	19	nt	3	21*
CO[C@@H]1CN(C)C(=O)c2cc(NS(C)(=O)=O)ccc2OC[C@@H](C)N(C(=O)C2CCCCC2)C[C@@H]1C	9	nt	-1	-2	0	-3
CO[C@H]1CN(C)C(=O)c2cc(NC(=O)Nc3cc(F)ccc3F)ccc2OC[C@@H](C)NC[C@@H]1C	-26	nt	3	0	-1	0
COc1ccc(S(=O)(=O)Nc2ccc3c(c2)C(=O)N([C@@H](C)CO)C[C@H](C)[C@H](CN(C)S(=O)(=O)c2ccc(F)cc2)O3)cc1	-18	14	59	2	11	31*!
CCCCC(=O)N(Cc1ccc(F)cc1)C1CCS(=O)(=O)C1 (stereo not drawn)	87*	15	0	1	-3	1
O=C(Nc1ccc(N2CCOCC2)cc1)c1ccncc1	nt	1	8	nt	nt	nt
